{"data": "Published values pooled from the literature", "target": "Mitogen-activated protein kinase kinase kinase 5 (MAP3K5, Homo sapiens, UniProt Q99683)", "Residues used in one study (Q99683 1-1374)": "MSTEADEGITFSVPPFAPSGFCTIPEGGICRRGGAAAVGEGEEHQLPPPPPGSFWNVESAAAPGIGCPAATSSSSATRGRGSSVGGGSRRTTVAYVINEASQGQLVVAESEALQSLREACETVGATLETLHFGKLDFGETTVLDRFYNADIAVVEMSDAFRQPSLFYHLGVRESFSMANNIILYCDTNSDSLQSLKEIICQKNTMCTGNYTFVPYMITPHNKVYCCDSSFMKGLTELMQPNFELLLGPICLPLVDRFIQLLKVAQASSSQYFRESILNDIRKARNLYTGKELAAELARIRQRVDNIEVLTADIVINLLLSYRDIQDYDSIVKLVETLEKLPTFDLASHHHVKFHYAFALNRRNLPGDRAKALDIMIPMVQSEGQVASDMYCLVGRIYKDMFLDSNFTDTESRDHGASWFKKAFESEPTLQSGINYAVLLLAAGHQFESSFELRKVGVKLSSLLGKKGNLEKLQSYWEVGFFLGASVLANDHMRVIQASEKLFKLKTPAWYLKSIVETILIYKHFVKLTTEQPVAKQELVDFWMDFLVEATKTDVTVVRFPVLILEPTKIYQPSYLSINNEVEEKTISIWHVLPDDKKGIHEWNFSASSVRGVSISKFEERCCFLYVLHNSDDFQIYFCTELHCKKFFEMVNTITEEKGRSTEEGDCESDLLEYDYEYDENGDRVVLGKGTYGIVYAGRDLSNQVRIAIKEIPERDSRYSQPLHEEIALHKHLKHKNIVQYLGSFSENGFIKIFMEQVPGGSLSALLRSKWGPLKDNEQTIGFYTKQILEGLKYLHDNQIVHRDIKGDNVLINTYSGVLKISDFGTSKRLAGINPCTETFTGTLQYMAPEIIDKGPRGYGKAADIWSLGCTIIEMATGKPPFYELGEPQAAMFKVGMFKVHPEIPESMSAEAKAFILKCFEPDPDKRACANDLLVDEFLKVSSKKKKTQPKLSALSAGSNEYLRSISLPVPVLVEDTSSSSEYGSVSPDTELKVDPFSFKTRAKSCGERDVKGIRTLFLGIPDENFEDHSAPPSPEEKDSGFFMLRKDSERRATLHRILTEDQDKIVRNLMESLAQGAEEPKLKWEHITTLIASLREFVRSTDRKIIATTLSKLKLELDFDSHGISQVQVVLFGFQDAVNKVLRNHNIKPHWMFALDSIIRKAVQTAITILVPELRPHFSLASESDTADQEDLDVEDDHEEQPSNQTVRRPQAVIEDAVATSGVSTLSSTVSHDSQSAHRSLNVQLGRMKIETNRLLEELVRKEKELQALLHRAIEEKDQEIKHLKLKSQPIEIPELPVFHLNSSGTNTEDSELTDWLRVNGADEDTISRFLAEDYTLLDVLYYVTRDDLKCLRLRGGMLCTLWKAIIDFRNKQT", "note": "Compare with care: the assays were run in different laboratories."}
{"Compound": "CC(C)CC(=O)N1CCc2nc(-c3ccc(Br)cc3)nc(N(C)Cc3ccccc3)c2C1", "assay": "cell-free assay, competition with immobilised ligand", "setting": "0.1 µM", "measurement": "remaining binding", "value": "91%"}
{"Compound": "CC(C)c1ccc(NC(=O)c2cccs2)c(-c2nc3ccccc3[nH]c2=O)c1", "assay": "enzyme activity, inhibitor", "setting": "1 µM", "measurement": "activity vs control", "value": "107%"}
{"Compound": "FC(F)c1nc2ccccc2n1-c1nc(N2CCOCC2)nc(N2CCOCC2)n1", "assay": "enzyme activity, inhibitor", "setting": "10 µM", "measurement": "remaining activity", "value": "90%"}
{"Compound": "Cn1nc(C(=O)NCc2ccc(C(=O)O)cc2)cc1-c1ccc2[nH]ccc2c1", "assay": "cell-free assay, competition with immobilised ligand", "setting": "0.1 µM", "measurement": "remaining binding", "value": "86%"}
{"Compound": "CCN1CCN(Cc2ccc(NC(=O)c3ccc(C)c(/C=C/c4cnc5[nH]ccc5c4OC)c3)cc2C(F)(F)F)CC1", "assay": "target engagement in cells, inhibitor, chemoproteomics", "system": "A-375", "setting": "5 µM", "measurement": "inhibition", "value": "-35.5%"}
{"Compound": "FC(F)(F)Oc1cccc(-c2cnc3ccc(-c4ccncc4)nn23)c1", "assay": "enzyme activity, inhibitor, radiometric", "setting": "5 µM", "measurement": "activity vs control", "value": "104%"}
{"Compound": "CN(C(=O)c1ccccc1)c1cc(N(C)c2ccc3c(c2)CCc2ccc(C(=O)NCCN4CCOCC4)cc2C3=O)ccc1F", "assay": "cell-free assay, competition with immobilised ligand", "setting": "1 µM", "measurement": "remaining binding", "value": "100%"}
{"Compound": "CCCCNc1ncc2c(-c3ccc(F)cc3)nn(C[C@H]3CC[C@H](N)CC3)c2n1", "assay": "target engagement in cells, inhibitor, chemoproteomics", "setting": "20 mM", "measurement": "inhibition", "value": "-10.7%"}
{"Compound": "c1ccc(N2CCN(Cc3nc4ccccc4[nH]3)CC2)nc1", "assay": "binding, competition with immobilised ligand", "setting": "1 µM", "measurement": "remaining binding", "value": "93%"}
{"Compound": "CCN1CCC2(CC1)NC(=O)c1c(c3ccc(Cl)c(Cl)c3n1C)C2C#N (racemic)", "assay": "thermal stability, DSF", "setting": "10 µM", "measurement": "ΔTm", "value": "0.1 °C"}
{"Compound": "O=C1Nc2ccc(Cl)cc2C1=Cc1cc(Cl)c(O)c(Cl)c1", "assay": "cell-free assay", "setting": "0.5 µM", "measurement": "remaining signal", "value": "106%"}
{"Compound": "CN1CC(Oc2cnc(C#N)cc2-c2ccn3nc(NC(=O)C4CC4)cc3c2)C1", "assay": "enzyme activity, inhibitor", "setting": "1 µM", "measurement": "inhibition", "value": "-2%"}
{"Compound": "CC1=C(C#N)[C@@H](c2ccc3[nH]nc(C)c3c2)C(C#N)=C(c2ccc(Cl)cc2)N1", "assay": "cell-free assay, competition with immobilised ligand", "setting": "1 µM", "measurement": "remaining binding", "value": "100%"}
{"Compound": "Cn1c2c(Cl)c(Cl)ccc2c2cc[nH]c(=O)c21", "assay": "thermal stability, DSF", "setting": "10 µM", "measurement": "ΔTm", "value": "2.1 °C"}
{"Compound": "CNCc1ccc(-c2cc(-c3nc(-c4ccc(S(=O)(=O)C(C)C)cc4)cnc3N)on2)cc1", "assay": "enzyme activity, inhibitor", "setting": "0.4 µM", "measurement": "inhibition", "value": "0%"}
{"Compound": "CCN1CCN(Cc2ccc(NC(=O)c3ccc(C)c(Oc4ccnc5[nH]ccc45)c3)cc2C(F)(F)F)CC1", "assay": "target engagement in cells, inhibitor, chemoproteomics", "system": "A-375", "setting": "0.5 µM", "measurement": "inhibition", "value": "-10.5%"}
{"Compound": "Cn1c2c(Cl)c(Cl)ccc2c2cc(N)[nH]c(=O)c21", "assay": "thermal stability, DSF", "setting": "10 µM", "measurement": "ΔTm", "value": "1.5 °C"}
{"Compound": "COc1ccc2c(c1)O[C@H](c1ccc(OC)c(OC)c1)C[C@@H]2NC(=O)C1(c2ccc3c(c2)OC(F)(F)O3)CC1", "assay": "cell-free assay, competition with immobilised ligand", "setting": "1 µM", "measurement": "remaining binding", "value": "100%"}
{"Compound": "CC(C)(C)c1nc(-c2cccc(NS(=O)(=O)c3c(F)cccc3F)c2F)c(-c2ccnc(N)n2)s1", "assay": "enzyme activity, inhibitor, radiometric", "setting": "1 µM", "measurement": "remaining activity", "value": "98%"}
{"Compound": "O=C(Nc1cnn(-c2csc(C(=O)NC3COC3)c2)c1)Nc1c(F)cccc1Cl", "assay": "enzyme activity, inhibitor", "setting": "5 µM", "measurement": "remaining activity", "value": "91.1%"}
{"Compound": "CCN(CC)c1ccc(C2=NNC(=O)CC2C)cc1[N+](=O)[O-] (stereo not shown)", "assay": "enzyme activity, inhibitor", "setting": "10 µM", "measurement": "remaining activity", "value": "101%"}
{"Compound": "O=C(Nc1cnn(-c2csc(C(=O)NC3COC3)c2)c1)Nc1ccccc1Cl", "assay": "enzyme activity, inhibitor", "setting": "5 µM", "measurement": "remaining activity", "value": "91.2%"}
{"Compound": "CCC1(CC)NC(=O)c2c(c3ccc(Cl)c(Cl)c3n2C)C1C#N (stereo not shown)", "assay": "thermal stability, DSF", "setting": "10 µM", "measurement": "ΔTm", "value": "0.7 °C"}
{"Compound": "Cc1ccc(Nc2nccc(N(C)c3ccc4c(C)n(C)nc4c3)n2)cc1S(N)(=O)=O", "assay": "enzyme activity, inhibitor", "setting": "10 µM", "measurement": "inhibition", "value": "5%"}
{"Compound": "Cn1c2c(c3ccc(Cl)c(Cl)c31)C(C#N)C1(CCNCC1)NC2=O (racemic)", "assay": "thermal stability, DSF", "setting": "10 µM", "measurement": "ΔTm", "value": "0.1 °C"}
{"Compound": "COc1cc(Nc2cnc(C#N)c(O[C@H](C)CN(C)C)n2)ncc1-c1cnn(C)c1", "assay": "enzyme activity, inhibitor, radiometric", "setting": "1 µM", "measurement": "remaining activity", "value": "95%"}
{"Compound": "COc1cc(/C=C/C(=O)CC(=O)/C=C/c2ccc(O)c(OC)c2)ccc1O", "assay": "enzyme activity, inhibitor", "setting": "1 µM", "measurement": "activity vs control", "value": "101%"}
{"Compound": "CNC(=O)c1cc(Oc2ccc(NC(=O)Nc3ccc(Cl)c(C(F)(F)F)c3)cc2)ccn1", "assay": "enzyme activity, inhibitor", "setting": "10 µM", "measurement": "inhibition", "value": "9%"}
{"Compound": "Nc1ncnc2occ(-c3ccc(NC(=O)Nc4cc(C(F)(F)F)ccc4F)cc3)c12", "assay": "cell-free assay, inhibitor", "setting": "20 µM", "measurement": "remaining signal", "value": "7.8%"}
{"Compound": "CO[C@@H](C)c1c(Nc2ccc([C@@H](N(C)C(=O)C3CCS(=O)(=O)CC3)C(F)(F)F)cc2)cnc2cc(Cl)nn12", "assay": "cell-free assay, competition with immobilised ligand", "setting": "1 µM", "measurement": "remaining binding", "value": "81%"}
{"Compound": "Oc1cccc(-c2nc(N3CCOCC3)c3oc4ncccc4c3n2)c1", "assay": "enzyme activity, inhibitor", "setting": "10 µM", "measurement": "remaining activity", "value": "101%"}
{"Compound": "CCCCN(CCCC)C(=O)CN1C[C@H](c2cc(OC)c3c(c2)OCO3)[C@@H](C(=O)O)[C@@H]1CC(C)(C)CCC", "assay": "cell-free assay, competition with immobilised ligand", "setting": "1 µM", "measurement": "remaining binding", "value": "100%"}
{"Compound": "CCN(CC)CCNC(=O)c1c(C)[nH]c(/C=C2\\C(=O)Nc3ccc(F)cc32)c1C", "assay": "enzyme activity, inhibitor", "setting": "10 µM", "measurement": "inhibition", "value": "38%"}
{"Compound": "CC(C)(O)[C@H]1CC[C@H](Nc2ccc3ncc(-c4cccc(C(F)(F)F)c4)n3n2)CC1", "assay": "enzyme activity, inhibitor", "setting": "1 µM", "measurement": "remaining activity", "value": "96.7%"}
{"Compound": "N#CCCc1ccc2c(c1)-c1[nH]c3ccc([N+](=O)[O-])cc3c1CC(=O)N2", "assay": "cell-free assay", "setting": "0.5 µM", "measurement": "remaining signal", "value": "101%"}
{"Compound": "Cn1c2c(c3ccc(Cl)c(Cl)c31)C(C#N)C1(CCOCC1)NC2=O (stereo not shown)", "assay": "thermal stability, DSF", "setting": "10 µM", "measurement": "ΔTm", "value": "0.4 °C"}
{"Compound": "CCOc1cc(-c2nncn2C)ccc1Nc1ncc2cc(C)nc(NCC(C)(C)C)c2n1", "assay": "cell-free assay, TR-FRET", "setting": "1 µM", "measurement": "inhibition", "value": "≤ 15%"}
